Converted amounts (≈) assume the structure as drawn. The source made the active and inactive calls. The rule behind the calls is not given here.
Key:
[1] = system: Pseudomonas aeruginosa; assay: Inhibition of rhamnolipid production in Pseudomonas aeruginosa PAO1 at 1/2 to 1/4 times MIC by orcinol method; assay type: functional, organism-based
Summary of the method: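 Overnight PAO1 diluted 1:100 into LB with compound, 37 °C, 180 rpm; DMSO control. Supernatant (100 μL) mixed with 900 μL 0.19% orcinol in 53% H2SO4, heated 30 min at 80 °C, cooled, read at 421 nm.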

[2] = Inhibition of quorum sensing system in Pseudomonas aeruginosa PAO1
Summary of the method: (§1)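 Plate screen. CV026 grown overnight in LB with 50 μg ml−1 kanamycin; 15 μl seeded into 15 ml LB agar (1.0% agarose) containing 20 μM C4-HSL. PAO1 plates run in parallel. Test colonies inoculated by toothpick, incubated overnight at 37 °C. Ring of colourless viable cells around the colony scored as inhibition.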

[3] = system: Pseudomonas aeruginosa; assay: Inhibition of pyocyanin production in Pseudomonas aeruginosa PAO1 at 1/2 time MIC incubated for 18 hrs; assay type: functional
Summary of the method: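 Overnight PAO1 in LB diluted to OD600 = 0.05, subcultured 5–7 h to mid-log, rediluted to OD600 = 0.05. 5 mL with compound grown 18 h at 37 °C, 200 rpm. Supernatant extracted with 3 mL chloroform, back-extracted into 0.2 M HCl, absorbance at 520 nm.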

[4] = Inhibition of quorum sensing system in Chromobacterium violaceum CV026; summary of the method: as §1
[5] = system: Pseudomonas aeruginosa; assay: Antibacterial activity against Pseudomonas aeruginosa PAO1 by serial dilution method; assay type: functional
Summary of the method: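 PAO1 in LB, 37 °C. MIC by CLSI 2-fold serial dilution in Mueller–Hinton broth, inoculum 1–5 × 10^5 CFU mL−1, DMSO stocks. Growth curves: overnight culture diluted to OD600 = 0.05, subcultured to mid-log, rediluted to OD600 = 0.05, 3 mL with compound; OD620 read at 1, 3, 5, 7, 9, 11 and 24 h at 37 °C; DMSO negative control.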

[6] = system: Pseudomonas aeruginosa; assay: Inhibition of biofilm formation in Pseudomonas aeruginosa PAO1 at 1/2 times MIC incubated for 24 hrs crystal violet staining based SEM assay; assay type: functional
[7] = system: Pseudomonas aeruginosa; assay: Inhibition of biofilm formation in Pseudomonas aeruginosa PAO1 incubated for 24 hrs crystal violet staining based SEM assay; assay type: functional, organism-based
[8] = system: Pseudomonas aeruginosa; assay: Inhibition of biofilm formation in Pseudomonas aeruginosa PAO1 at 1/4 times MIC incubated for 24 hrs crystal violet staining based SEM assay; assay type: functional

| Structure (SMILES) | inhibition [1] | inhibition [2] | inhibition [3] | inhibition [4] | MIC [5] [µg/mL] | inhibition (INH) [6] [%] | inhibition [7] | inhibition (INH) [8] [%] | inhibition (INH) [3] [%] |
| --- | --- | --- | --- | --- | --- | --- | --- | --- | --- |
| N#Cc1cccc(Cl)c1Cc1c[nH]c2ccccc12 | Active | Active; Strong Inhibition Observed | Active; Showed Higher Activity Than Positive Control Rsv | Active; Showed Higher Activity | 24 (≈ 90 µM) | 4 | Dose-dependent-effect |  |  |
| N#Cc1cccc(F)c1Cc1c[nH]c2ccccc12 |  | Active; Strong Inhibition Observed | Active | Active; Showed Higher Activity |  | 49 | Dose-dependent-effect |  |  |
| N#Cc1ccccc1Cc1ccccc1 |  |  | Active |  |  |  | Dose-dependent-effect |  |  |
| Cc1cccc2c(Cc3ccccc3C#N)c[nH]c12 |  | Active | Active | Active; Showed Higher Activity |  | 40 | Dose-dependent-effect |  |  |
| N#Cc1c(Cl)cccc1Cc1c[nH]c2ccccc12 |  | Active; Strong Inhibition Observed | Active | Active |  | 1 | Dose-dependent-effect |  |  |
| Nc1ccccc1Cc1c[nH]c2ccccc12 |  |  | Active; Showed Higher Activity Than Positive Control Rsv | Active; Showed Higher Activity |  |  | Dose-dependent-effect |  |  |
| CC(c1ccccc1C#N)c1c[nH]c2ccccc12 (configuration not stated) |  | Active; Strong Inhibition Observed | Active |  |  |  | Dose-dependent-effect |  |  |
| N#Cc1ccccc1Cc1c[nH]c2cccc(F)c12 |  |  | Active |  |  | 35 | Dose-dependent-effect |  |  |
| N#Cc1ccccc1Cc1c[nH]c2ccccc12 | Active | Active; Strong Inhibition Observed | Active; Showed Higher Activity Than Positive Control Rsv | Active; Showed Higher Activity | 96 (≈ 413 µM) | 38 | Dose-dependent-effect | 15 |  |
| CC(C)(C)OC(=O)n1c(-c2ccccc2)c(Cc2ccccc2C#N)c2ccccc21 |  |  | Active; Showed Higher Activity Than Positive Control Rsv |  |  |  | Dose-dependent-effect |  |  |
| Cc1[nH]c2ccccc2c1Cc1ccccc1C#N |  | Active | Active |  |  | 13 | Dose-dependent-effect |  |  |
| CCOC(=O)C(C#N)c1c[nH]c2ccccc12 (configuration not stated) |  |  | Active | Active |  |  | Dose-dependent-effect |  |  |
| N#Cc1ccccc1Cc1c[nH]c2ccc(Br)cc12 |  | Active; Strong Inhibition Observed |  | Active; Showed Higher Activity |  | 39 | Dose-dependent-effect |  | 64 |
| CCOC(=O)C(C#N)Cc1c[nH]c2ccccc12 (configuration not stated) |  | Active; Strong Inhibition Observed | Active |  |  |  | Dose-dependent-effect |  |  |
| Cc1ccc(Cc2c[nH]c3ccccc23)c(C#N)c1 |  | Active; Strong Inhibition Observed |  |  |  | 1 | Dose-dependent-effect |  | 60 |
| N#Cc1ccc(F)cc1Cc1c[nH]c2ccccc12 | Active | Active; Strong Inhibition Observed | Active; Showed Higher Activity Than Positive Control Rsv | Active | 12 (≈ 47.9 µM) | 19 | Dose-dependent-effect |  |  |
| N#Cc1cc(F)ccc1Cc1c[nH]c2ccccc12 | Active | Active; Strong Inhibition Observed | Active; Showed Higher Activity Than Positive Control Rsv | Active; Showed Higher Activity | 48 (≈ 192 µM) | 19 | Dose-dependent-effect |  |  |

| Structure (SMILES) | inhibition [1] | inhibition [2] | inhibition [3] | inhibition [4] | MIC [5] [µg/mL] | inhibition (INH) [6] [%] | inhibition [7] | inhibition (INH) [8] [%] | inhibition (INH) [3] [%] |
| --- | --- | --- | --- | --- | --- | --- | --- | --- | --- |
| Cc1cccc(Cc2c[nH]c3ccccc23)c1C#N |  | Active; Strong Inhibition Observed | Active | Active; Showed Higher Activity |  | 27 | Dose-dependent-effect |  |  |
| Cc1[nH]c2ccccc2c1CCc1ccccc1C#N |  | Active; Strong Inhibition Observed | Active | Active |  |  | Dose-dependent-effect |  |  |
| Cc1ccc2c(Cc3ccccc3C#N)c[nH]c2c1 |  | Active | Active; Showed Higher Activity Than Positive Control Rsv | Active; Showed Higher Activity |  | 7 | Dose-dependent-effect |  |  |
| N#Cc1ccccc1Cc1c[nH]c2cc(Cl)ccc12 |  | Active | Active |  |  | 26 | Dose-dependent-effect |  |  |
| Cn1cc(Cc2ccccc2C#N)c2ccccc21 |  |  | Active |  |  |  | Dose-dependent-effect |  |  |
| Cc1cccc2[nH]cc(Cc3ccccc3C#N)c12 |  | Active | Active; Showed Higher Activity Than Positive Control Rsv | Active; Showed Higher Activity |  | 17 | Dose-dependent-effect |  |  |
| Cc1ccc2[nH]cc(Cc3ccccc3C#N)c2c1 |  | Active | Active | Active |  | 50 | Dose-dependent-effect |  |  |
| Cc1ccc(C#N)c(Cc2c[nH]c3ccccc23)c1 |  | Active; Strong Inhibition Observed | Active |  |  | 24 | Dose-dependent-effect |  |  |
| N#Cc1ccccc1Cc1c[nH]c2ccc(Cl)cc12 |  | Active | Active | Active; Showed Higher Activity |  | 11 | Dose-dependent-effect |  |  |
| N#Cc1ccccc1Cc1c[nH]c2cc(Br)ccc12 |  |  | Active |  |  | 21 | Dose-dependent-effect |  |  |
| CCc1ccccc1C#N |  |  | Active | Active; Showed Higher Activity |  |  | Dose-dependent-effect | 12 |  |
| Cc1c(Cc2ccccc2C#N)c2ccccc2n1C(=O)OC(C)(C)C |  |  | Active |  |  |  | Dose-dependent-effect |  |  |
| COc1cccc2[nH]cc(Cc3ccccc3C#N)c12 |  | Active; Strong Inhibition Observed | Active |  |  | 21 | Dose-dependent-effect |  |  |
| N#Cc1ccc(Br)cc1Cc1c[nH]c2ccccc12 |  | Active | Active | Active |  | 21 | Dose-dependent-effect |  |  |
| N#Cc1ccc(Cl)cc1Cc1c[nH]c2ccccc12 |  | Active | Active |  |  | 56 | Dose-dependent-effect |  |  |
| N#CCCc1c[nH]c2ccccc12 |  | Active; Strong Inhibition Observed | Active | Active; Showed Higher Activity |  |  | Dose-dependent-effect | 9 |  |
